According to ChEMBL document CHEMBL1933063, “Investigation of chalcones and benzochalcones as inhibitors of breast cancer resistance protein” (Bioorg Med Chem, 2012):

How the values were obtained:
[1] = target: T1, Broad substrate specificity ATP-binding cassette transporter ABCG2 (Homo sapiens, UniProt Q9UNQ0); assay: Inhibition of human BCRP expressed in MDCK2 cells assessed as Hoechst 33342 accumulation preincubated for 30 mins by fluorimetry; assay type: cell-based, MDCK-II
T1 sequence (Q9UNQ0 whole entry): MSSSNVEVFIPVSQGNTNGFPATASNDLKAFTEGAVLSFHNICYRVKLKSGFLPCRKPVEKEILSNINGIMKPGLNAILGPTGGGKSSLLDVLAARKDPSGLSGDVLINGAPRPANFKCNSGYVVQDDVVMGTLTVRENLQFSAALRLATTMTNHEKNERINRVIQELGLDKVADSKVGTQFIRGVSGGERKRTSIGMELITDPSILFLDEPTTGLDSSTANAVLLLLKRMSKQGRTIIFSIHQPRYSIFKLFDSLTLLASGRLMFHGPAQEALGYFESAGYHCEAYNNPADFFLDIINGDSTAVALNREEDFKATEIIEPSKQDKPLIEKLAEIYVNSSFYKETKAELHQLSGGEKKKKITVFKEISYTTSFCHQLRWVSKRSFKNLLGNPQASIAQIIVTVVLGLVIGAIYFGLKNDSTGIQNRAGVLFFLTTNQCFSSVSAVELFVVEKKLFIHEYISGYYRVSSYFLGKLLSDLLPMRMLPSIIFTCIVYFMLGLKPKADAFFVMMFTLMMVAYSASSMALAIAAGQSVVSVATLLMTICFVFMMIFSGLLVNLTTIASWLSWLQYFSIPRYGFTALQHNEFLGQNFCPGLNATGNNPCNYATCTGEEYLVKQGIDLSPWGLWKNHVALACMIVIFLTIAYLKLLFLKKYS
Summary of the method: (§1)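 Cells washed three times in Krebs-HEPES buffer, about 20,000 per well, preincubated with test compound at varied concentrations for 30 min at 37 °C, 5% CO2. Hoechst 33342 then added (final 1 µM). Fluorescence (ex 355, em 460 nm) read every 60 s up to 120 min at 37 °C. KHB background subtracted, 100–109 min mean plotted, four-parameter logistic fit; ≥3 independent experiments.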

[2] = target: T1, Broad substrate specificity ATP-binding cassette transporter ABCG2; assay: Inhibition of BCRP in human MCF7/MX cells assessed as Hoechst 33342 accumulation preincubated for 30 mins by Fluorometry; assay type: cell-based; summary of the method: as §1
[3] = target: Multidrug resistance-associated protein 1 (Homo sapiens, UniProt P33527); assay: Inhibition of MRP1 overexpressed in human 2008 MRP1 cells assessed as calcein AM accumulation at 10 uM by fluorimetry; assay type: cell-based; conditions: human, 2008, 10 µM
Chain of Multidrug resistance-associated protein 1 (P33527 whole entry): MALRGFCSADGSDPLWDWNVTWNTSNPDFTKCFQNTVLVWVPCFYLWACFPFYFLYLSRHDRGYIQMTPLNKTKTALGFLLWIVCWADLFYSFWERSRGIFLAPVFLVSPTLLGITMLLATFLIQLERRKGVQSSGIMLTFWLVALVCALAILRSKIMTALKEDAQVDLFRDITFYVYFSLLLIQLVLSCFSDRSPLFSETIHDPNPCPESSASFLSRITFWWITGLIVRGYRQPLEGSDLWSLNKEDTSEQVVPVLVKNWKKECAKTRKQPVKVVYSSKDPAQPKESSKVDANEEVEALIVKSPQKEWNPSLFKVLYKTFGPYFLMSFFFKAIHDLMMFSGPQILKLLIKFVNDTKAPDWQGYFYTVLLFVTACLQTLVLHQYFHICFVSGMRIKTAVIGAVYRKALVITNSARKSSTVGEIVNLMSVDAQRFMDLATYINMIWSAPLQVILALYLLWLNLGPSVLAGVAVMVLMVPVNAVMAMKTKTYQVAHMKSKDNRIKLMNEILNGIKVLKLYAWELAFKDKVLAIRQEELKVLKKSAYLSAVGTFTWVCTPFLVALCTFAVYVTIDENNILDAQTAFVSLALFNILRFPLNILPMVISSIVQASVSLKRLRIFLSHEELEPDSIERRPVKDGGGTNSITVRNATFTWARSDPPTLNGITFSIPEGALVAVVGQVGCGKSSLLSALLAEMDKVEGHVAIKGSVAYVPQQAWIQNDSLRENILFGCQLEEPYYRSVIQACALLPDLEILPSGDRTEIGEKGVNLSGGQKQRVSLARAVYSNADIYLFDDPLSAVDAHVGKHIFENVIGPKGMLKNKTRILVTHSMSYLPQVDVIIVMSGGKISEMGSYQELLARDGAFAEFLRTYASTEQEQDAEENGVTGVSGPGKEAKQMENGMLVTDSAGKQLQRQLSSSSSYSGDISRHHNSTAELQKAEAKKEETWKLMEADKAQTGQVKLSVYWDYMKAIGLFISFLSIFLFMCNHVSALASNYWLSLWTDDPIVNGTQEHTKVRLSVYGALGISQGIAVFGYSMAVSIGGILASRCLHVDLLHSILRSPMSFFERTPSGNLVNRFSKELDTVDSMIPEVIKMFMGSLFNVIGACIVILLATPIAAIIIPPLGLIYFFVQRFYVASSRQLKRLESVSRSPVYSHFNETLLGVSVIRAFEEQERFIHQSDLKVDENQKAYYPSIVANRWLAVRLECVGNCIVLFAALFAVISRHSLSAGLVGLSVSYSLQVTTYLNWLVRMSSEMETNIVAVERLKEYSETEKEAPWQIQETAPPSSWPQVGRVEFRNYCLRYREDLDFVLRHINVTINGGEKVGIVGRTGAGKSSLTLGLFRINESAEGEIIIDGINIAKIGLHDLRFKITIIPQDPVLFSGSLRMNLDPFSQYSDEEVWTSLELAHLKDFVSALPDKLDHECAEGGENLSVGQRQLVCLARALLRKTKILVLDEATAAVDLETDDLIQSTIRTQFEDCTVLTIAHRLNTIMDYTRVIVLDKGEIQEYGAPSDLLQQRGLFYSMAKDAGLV
Summary of the method: (§2)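 Calcein AM accumulation in A2780adr (P-gp) or 2008 MRP1 cells. Cells washed in Krebs-HEPES buffer, about 30,000 per well, preincubated 30 min with compound at 10 µM final. Calcein AM then added. Fluorescence (ex 485, em 520 nm) read every 60 s up to 90 min at 37 °C. Expressed as percent of vehicle control; n = 3.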

[4] = target: ATP-dependent translocase ABCB1 (Homo sapiens, UniProt P08183); assay: Inhibition of MDR1 in human A2780adr cells assessed as calcein AM accumulation at 10 uM by fluorimetry; assay type: cell-based; conditions: a2780 adr; summary of the method: as §2
Chain of ATP-dependent translocase ABCB1 (P08183 whole entry): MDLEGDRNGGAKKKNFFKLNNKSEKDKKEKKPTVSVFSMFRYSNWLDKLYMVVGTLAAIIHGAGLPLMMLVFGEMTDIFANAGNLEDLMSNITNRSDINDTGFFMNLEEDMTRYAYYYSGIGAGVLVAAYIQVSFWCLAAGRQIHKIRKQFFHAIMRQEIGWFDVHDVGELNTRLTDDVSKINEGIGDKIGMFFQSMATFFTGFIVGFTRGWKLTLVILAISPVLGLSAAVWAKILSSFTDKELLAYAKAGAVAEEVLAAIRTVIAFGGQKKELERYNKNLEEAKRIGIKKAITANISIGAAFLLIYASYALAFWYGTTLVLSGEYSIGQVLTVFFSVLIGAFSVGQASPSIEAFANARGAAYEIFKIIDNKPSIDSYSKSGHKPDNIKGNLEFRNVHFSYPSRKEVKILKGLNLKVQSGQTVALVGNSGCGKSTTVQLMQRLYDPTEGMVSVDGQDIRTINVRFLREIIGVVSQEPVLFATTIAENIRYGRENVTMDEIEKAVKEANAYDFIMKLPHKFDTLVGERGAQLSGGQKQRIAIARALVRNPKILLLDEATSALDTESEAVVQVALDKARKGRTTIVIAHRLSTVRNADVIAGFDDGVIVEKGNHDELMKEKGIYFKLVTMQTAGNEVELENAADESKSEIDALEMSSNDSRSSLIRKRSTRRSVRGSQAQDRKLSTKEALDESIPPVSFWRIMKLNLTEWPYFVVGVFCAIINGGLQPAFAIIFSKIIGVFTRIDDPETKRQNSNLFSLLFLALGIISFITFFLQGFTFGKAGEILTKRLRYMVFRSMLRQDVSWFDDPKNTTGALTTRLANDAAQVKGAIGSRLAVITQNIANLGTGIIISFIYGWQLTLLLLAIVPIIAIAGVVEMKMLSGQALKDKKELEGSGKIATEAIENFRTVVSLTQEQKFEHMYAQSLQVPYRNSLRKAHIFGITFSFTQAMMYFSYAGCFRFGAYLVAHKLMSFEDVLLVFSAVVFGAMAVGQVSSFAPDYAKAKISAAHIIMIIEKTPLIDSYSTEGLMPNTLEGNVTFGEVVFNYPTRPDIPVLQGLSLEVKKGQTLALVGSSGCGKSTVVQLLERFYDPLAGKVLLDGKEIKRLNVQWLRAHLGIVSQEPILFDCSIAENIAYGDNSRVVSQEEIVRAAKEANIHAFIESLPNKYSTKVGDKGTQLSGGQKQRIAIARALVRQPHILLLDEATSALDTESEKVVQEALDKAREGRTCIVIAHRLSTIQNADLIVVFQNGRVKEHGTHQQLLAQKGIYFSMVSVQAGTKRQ

[5] = test system: MDCK-II; assay: Potentiation of SN-38 anticancer activity against MDCK2 cells expressing human BCRP after 72 hrs by MTT assay; assay type: functional, cell-based; conditions: Canis lupus familiaris
Summary of the method: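 Cells seeded (1250/well MDCK, 10,000/well MCF-7) and left 6 h at 37 °C, 5% CO2. Mitoxantrone or SN-38 dose range added with or without three concentrations of modulator, then 72 h incubation. MTT added for 1 h, cells lysed in DMSO, absorbance read at 544 nm minus 710 nm. EC50 derived; parental cells as controls; three independent experiments.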

Structure (SMILES) | IC50 ([1]; mdck-ii) | IC50 ([2]; mcf7/mx) | inhibition (INH) [3] | inhibition (INH) [4] | IC50 ([1]; read-out: IC50) [µM] | IC50 ([2]; read-out: IC50) [µM] | Activity [5]
O=C(/C=C/c1ccccc1Cl)c1ccc2ccccc2c1O | Not Active | Not Active | Not Active | Active |  |  | 
O=C(/C=C/c1ccccc1Cl)c1ccc(O)cc1O |  |  | Not Active | Active | 3.28 | 3.21 | 
COc1ccc(C(=O)/C=C/c2ccc(Cl)cc2)c(O)c1 |  |  | Not Active | Active | 10.7 | 13.5 | 
COc1ccc(C(=O)/C=C/c2ccccc2Cl)cc1OC |  |  | Not Active | Active | 7.8 | 11 | 
COc1cccc(/C=C/C(=O)c2ccc3ccccc3c2O)c1 |  |  | Not Active | Active | 5.68 | 11.9 | 
COc1ccc(/C=C/C(=O)c2ccccc2O)cc1OC |  |  | Not Active | Active | 4.97 | 5.07 | 
O=C(/C=C/c1ccccc1Cl)c1ccccc1 | Not Active | Not Active | Not Active | Active |  |  | 
O=C(/C=C/c1ccc(Cl)cc1)c1ccc2ccccc2c1O | Not Active | Not Active | Not Active | Active |  |  | 
O=C(/C=C/c1ccc(Cl)cc1)c1ccc(O)cc1O |  |  | Not Active | Active | 6.37 | 6.07 | 
COc1ccc(C(=O)/C=C/c2ccccc2Cl)c(O)c1 |  |  | Not Active | Active | 3.32 | 6.85 | 
COc1ccc(/C=C/C(=O)c2ccc(OC)c(OC)c2)cc1OC |  |  | Not Active | Active | 3.8 | 3.28 | 
O=C(/C=C/c1ccc(Cl)c(Cl)c1)c1ccc2ccccc2c1O |  |  | Not Active | Active | 22.4 | 26.1 | 
O=C(/C=C/c1ccc(Cl)cc1)c1c(O)ccc2ccccc12 | Not Active | Not Active | Not Active | Active |  |  | 
COc1ccc(C(=O)/C=C/c2ccccc2)c(O)c1 |  |  | Not Active | Active | 30.9 | 31 | 
O=C(/C=C/c1ccccc1)c1ccc2ccccc2c1O |  |  | Not Active | Active | 9.23 | 24.3 | 
O=C(/C=C/c1ccccc1)c1ccccc1O [2'-HYDROXYCHALCONE] | Not Active | Not Active | Not Active | Active |  |  | 
COc1ccc(/C=C/C(=O)c2ccc(O)cc2O)cc1 |  |  | Not Active | Active | 12 | 33.3 | 
COc1ccc(C(=O)/C=C/c2ccc(Cl)c(Cl)c2)c(O)c1 | Not Active | Not Active | Not Active | Active |  |  | 
COc1ccc(/C=C/C(=O)c2ccccc2O)cc1 | Not Active | Not Active | Not Active | Active |  |  | 
O=C(/C=C/c1ccccc1Cl)c1c(O)ccc2ccccc12 |  |  | Not Active | Active | 5.58 | 5.21 | 
COc1ccc(/C=C/C(=O)c2ccc3ccccc3c2O)cc1 |  |  | Not Active | Active | 9.83 | 16.9 | 
O=C(/C=C/c1ccccc1)c1ccc(O)cc1O [2',4'-DIHYDROXYCHALCONE] | Not Active | Not Active | Not Active | Active |  |  | 
O=C(/C=C/c1ccc(Cl)c(Cl)c1)c1c(O)ccc2ccccc12 |  |  | Not Active | Active | 7.26 | 8.78 | 
COc1ccc(/C=C/C(=O)c2ccccc2)cc1OC | Not Active | Not Active | Not Active | Active |  |  | 
COc1cc(OO)ccc1C(=O)/C=C/c1ccc(Cl)c(Cl)c1 | Not Active | Not Active | Not Active | Active |  |  | 

The next lines start with results.

IC50 ([1]; mdck-ii) | IC50 ([2]; mcf7/mx) | inhibition (INH) [3] | inhibition (INH) [4] | IC50 ([1]; read-out: IC50) [µM] | IC50 ([2]; read-out: IC50) [µM] | Structure (SMILES) | Activity [5]
 |  | Not Active | Active | 2.89 | 3.81 | COc1ccc(/C=C/C(=O)c2c(O)ccc3ccccc23)cc1 | 
 |  | Not Active | Active | 1.47 | 3.15 | COc1cccc(/C=C/C(=O)c2ccc(OC)cc2O)c1 | 
 |  | Not Active | Active | 1.16 | 2.19 | COc1ccc(/C=C/C(=O)c2ccc(OC)c(OC)c2)cc1 | 
 |  | Not Active | Active | 3 | 5.83 | COc1ccc(/C=C/C(=O)c2c(O)cc(OC)cc2OC)cc1 [FLAVOKAWAIN A] | 
 |  | Not Active | Active | 1.03 | 2.2 | COc1ccc(C(=O)/C=C/c2ccc(OC)c(OC)c2)c(OC)c1 | 
 |  | Not Active | Active | 1.06 | 2.17 | COc1ccc(C(=O)/C=C/c2ccc(OC)c(OC)c2)c(O)c1 | 
 |  | Not Active | Active | 1.93 | 1.93 | COc1cccc(/C=C/C(=O)c2c(O)ccc3ccccc23)c1 | 
 |  | Not Active | Active | 2.63 | 3.13 | COc1ccc(C(=O)/C=C/c2ccccc2Cl)c(OC)c1 | 
 |  | Not Active | Active | 1.13 | 3.09 | COc1ccc(C(=O)/C=C/c2ccc(Cl)cc2)c(OC)c1 | 
 |  | Not Active | Active | 2.58 | 2.77 | O=C(/C=C/c1ccccc1)c1c(O)ccc2ccccc12 | 
 |  | Not Active | Active | 1.91 | 2.34 | COc1ccc(/C=C/C(=O)c2ccc(OC)cc2OC)cc1 [METOCHALCONE] | 
 |  | Not Active | Active | 2.2 | 4.2 | COc1ccc(/C=C/C(=O)c2ccc(OC)cc2O)cc1 | 
 |  | Not Active | Active | 1.73 | 2.72 | COc1ccc(C(=O)/C=C/c2ccc(Cl)cc2)cc1OC | 
 |  | Not Active | Active | 0.85 | 0.93 | COc1ccc(/C=C/C(=O)c2ccc(O)cc2O)cc1OC | 
 |  | Not Active | Active | 1.95 | 2.5 | COc1ccc(/C=C/C(=O)c2ccc3ccccc3c2O)cc1OC | 
 |  | Not Active | Active | 1.94 | 2.8 | COc1cccc(/C=C/C(=O)c2ccc(O)cc2O)c1 | 
 |  | Not Active | Active | 0.72 | 1.84 | COc1ccc(/C=C/C(=O)c2c(O)ccc3ccccc23)cc1OC | Dose-dependent effect
 |  | Not Active | Active | 2.82 | 5.27 | COc1cc(O)c(C(=O)/C=C/c2ccccc2Cl)c(OC)c1 | 
